{
  "source": "ChEMBL document CHEMBL1154610",
  "about": "“Discovery and preclinical evaluation of [4-[[1-(3-fluorophenyl)methyl]-1H-indazol-5-ylamino]-5-methylpyrrolo[2,1-f][1,2,4]triazin-6-yl]carbamic acid, (3S)-3-morpholinylmethyl ester (BMS-599626), a selective and orally efficacious inhibitor of human epidermal growth factor receptor 1 and 2 kinases” (J Med Chem, 2009)",
  "key": {"BT-474": {"system": "BT-474", "assay": "Antiproliferative activity against human BT474 cells after 72 hrs by MTT assay", "type": "functional, cell-based", "details": "BT-474, 72 h", "summary_of_the_method": "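Cell proliferation IC50 reported as the mean of three independent determinations. BT474 is a breast line (HER2+++/HER1+); A2780 serves as a HER-independent control.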"}, "[1]": {"assay": "Cmax in BALB/c mouse at 50 mg/kg, po", "type": "ADME, organism-based", "parameters": "dose 50 mg/kg, route oral", "details": "in vivo"}, "[2]": {"assay": "Metabolic stability in mouse liver microsomes assessed per mg of protein at 10 uM after 10 mins", "type": "ADME, Microsome", "summary_of_the_method": "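Mouse liver microsomes incubated with compound at 10 µM for 10 min; metabolic rate expressed as nmol/min/mg protein.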"}, "[3]": {"assay": "Intrinsic permeability in human Caco-2 cells", "type": "ADME, cell-based", "details": "read-out: permeability"}, "[4]": {"assay": "Cmax in mouse at 120 mg/kg, po", "type": "ADME, organism-based", "parameters": "dose 120 mg/kg, route oral", "details": "in vivo"}, "[5]": {"assay": "Tmax in mouse at 120 mg/kg, po", "type": "ADME, organism-based", "parameters": "dose 120 mg/kg, route oral", "details": "in vivo", "summary_of_the_method": "(§1)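 Mouse PK, average of three animals. Solution formulation in PG/Tween80/water (40:10:50), given orally at 120 mg/kg or iv at 25 mg/kg. Tmax taken from the oral arm; Vss taken from the iv arm.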"}, "[6]": {"assay": "AUC (0 to 24 hrs) in mouse at 120 mg/kg, po", "type": "ADME, organism-based", "parameters": "time < 24 hr, dose 120 mg/kg, route oral", "details": "plasma", "summary_of_the_method": "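Mice were dosed orally at 120 mg/kg as a solution in PG/Tween80/water (40:10:50).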"}, "[7]": {"assay": "Half life in mouse plasma at 120 mg/kg, po", "type": "ADME, organism-based", "parameters": "dose 120 mg/kg, route oral"}, "[8]": {"assay": "Clearance in mouse at 25 mg/kg, iv", "type": "ADME, organism-based", "parameters": "dose 25 mg/kg, route intravenous", "details": "in vivo"}, "[9]": {"assay": "Volume of distribution at steady state in mouse at 25 mg/kg, iv", "type": "ADME, organism-based", "parameters": "dose 25 mg/kg, route intravenous", "details": "in vivo, read-out: Vdss", "summary_of_the_method": "as §1"}, "[10]": {"assay": "Oral bioavailability in mouse at 120 mg/kg", "type": "ADME, organism-based", "details": "in vivo"}, "[11]": {"assay": "Tmax in rat at 10 mg/kg, po", "type": "ADME, organism-based", "parameters": "dose 10 mg/kg, route oral", "details": "in vivo", "summary_of_the_method": "(§2)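 Rat PK, average of three animals. Solution formulation in PEG400/Tween80/water (50:0.1:50), given orally at 10 mg/kg or iv at 2.5 mg/kg. Tmax comes from oral dosing; Vss comes from iv dosing.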"}, "[12]": {"assay": "AUC (0 to 24 hrs) in rat at 10 mg/kg, po", "type": "ADME, organism-based", "parameters": "time < 24 hr, dose 10 mg/kg, route oral", "details": "plasma"}, "[13]": {"assay": "Clearance in rat at 2.5 mg/kg, iv", "type": "ADME, organism-based", "parameters": "dose 2.5 mg/kg, route intravenous", "details": "in vivo"}, "[14]": {"assay": "Volume of distribution at steady state in rat at 2.5 mg/kg, iv", "type": "ADME, organism-based", "parameters": "dose 2.5 mg/kg, route intravenous", "details": "in vivo, read-out: Vdss", "summary_of_the_method": "as §2"}, "[15]": {"assay": "AUC (0 to 24 hrs) in dog at 25 mg/kg, po", "type": "ADME, organism-based, Canis lupus familiaris", "parameters": "time < 24 hr, dose 25 mg/kg, route oral", "details": "plasma"}, "[16]": {"assay": "Half life in dog plasma at 25 mg/kg, po", "type": "ADME, organism-based, Canis lupus familiaris", "parameters": "dose 25 mg/kg, route oral"}, "[17]": {"assay": "Clearance in dog at 1.5 mg/kg, iv", "type": "ADME, organism-based, Canis lupus familiaris", "parameters": "dose 1.5 mg/kg, route intravenous", "details": "in vivo"}, "[18]": {"assay": "Volume of distribution at steady state in dog at 1.5 mg/kg, iv", "type": "ADME, organism-based, Canis lupus familiaris", "parameters": "dose 1.5 mg/kg, route intravenous", "details": "in vivo, read-out: Vdss", "summary_of_the_method": "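Dog PK, average of two animals. Compound dosed as a PEG400/Tween80/water (50:0.1:50) solution, orally at 25 mg/kg and iv at 1.5 mg/kg. Oral data give Tmax; iv data give Vss.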"}, "[19]": {"assay": "Oral bioavailability in dog at 25 mg/kg", "type": "ADME, organism-based, Canis lupus familiaris", "details": "in vivo"}, "[20]": {"assay": "Tmax in cynomolgus monkey at 5 mg/kg, po", "type": "ADME, organism-based, Macaca fascicularis", "parameters": "dose 5 mg/kg, route oral", "details": "in vivo", "summary_of_the_method": "(§3)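 Monkey PK, mean of two animals. Compound given as a solution in PEG400/Tween80/water (50:0.1:50), 5 mg/kg both orally and iv. Tmax from the oral route; steady-state volume of distribution from the iv route.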"}, "[21]": {"assay": "Mean residence time in cynomolgus monkey at 5 mg/kg, iv", "type": "ADME, organism-based, Macaca fascicularis", "parameters": "dose 5 mg/kg, route intravenous", "details": "in vivo"}, "[22]": {"assay": "Volume of distribution at steady state in cynomolgus monkey at 5 mg/kg, iv", "type": "ADME, organism-based, Macaca fascicularis", "parameters": "dose 5 mg/kg, route intravenous", "details": "in vivo, read-out: Vdss", "summary_of_the_method": "as §3"}, "L2987": {"system": "L2987", "assay": "Antitumor activity against human L2987 cells xenografted in athymic mouse at 60 mg/kg, po qd for 14 days", "type": "functional", "details": "L2987, 336 h, read-out: TGI", "summary_of_the_method": "(§4)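 Xenograft-bearing mice dosed orally once daily in propylene glycol/Tween80/water (40:10:50). TGI taken as percent tumor growth inhibition during treatment; significance from mean tumor weight at end of treatment; body weight loss and morbidity monitored.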"}, "[23]": {"assay": "Antitumor activity against human GEO cells xenografted in athymic mouse at 120 mg/kg, po qd for 14 days", "type": "functional", "details": "336 h, read-out: TGI", "summary_of_the_method": "as §4"}, "[24]": {"assay": "Antitumor activity against human GEO cells xenografted in athymic mouse at 180 mg/kg, po qd for 14 days", "type": "functional", "details": "336 h, read-out: TGI", "summary_of_the_method": "as §4"}, "[25]": {"assay": "Antitumor activity against human KPL4 cells xenografted in athymic mouse at 60 mg/kg, po qd for 21 days", "type": "functional", "details": "KPL4, 504 h, read-out: TGI", "summary_of_the_method": "as §4"}, "[26]": {"assay": "Antitumor activity against human KPL4 cells xenografted in athymic mouse at 180 mg/kg, po qd for 21 days", "type": "functional", "details": "KPL4, 504 h, read-out: TGI", "summary_of_the_method": "as §4"}, "NCI-N87": {"system": "NCI-N87", "assay": "Antitumor activity against human NCI-N87 cells xenografted in athymic mouse at 60 mg/kg, po qd for 21 days", "type": "functional", "details": "NCI-N87, 504 h, read-out: TGI", "summary_of_the_method": "as §4"}, "Cytochrome P450 2D6": {"target": "Cytochrome P450 2D6 (Homo sapiens, UniProt P10635)", "sequence (P10635 whole entry)": "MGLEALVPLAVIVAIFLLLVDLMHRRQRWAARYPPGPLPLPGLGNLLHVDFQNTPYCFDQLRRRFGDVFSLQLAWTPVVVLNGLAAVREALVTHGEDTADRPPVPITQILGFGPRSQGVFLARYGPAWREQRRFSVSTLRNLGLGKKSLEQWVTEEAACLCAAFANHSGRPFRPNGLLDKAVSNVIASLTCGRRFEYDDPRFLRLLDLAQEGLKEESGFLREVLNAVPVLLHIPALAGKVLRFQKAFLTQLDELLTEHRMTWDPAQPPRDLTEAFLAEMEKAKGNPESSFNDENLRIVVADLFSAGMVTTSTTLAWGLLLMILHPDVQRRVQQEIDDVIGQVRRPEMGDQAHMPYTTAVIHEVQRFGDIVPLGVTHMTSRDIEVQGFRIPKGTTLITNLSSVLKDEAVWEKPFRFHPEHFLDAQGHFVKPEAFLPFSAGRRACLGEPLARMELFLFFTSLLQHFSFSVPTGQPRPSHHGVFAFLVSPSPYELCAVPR", "assay": "Inhibition of human CYP2D6", "type": "ADME"}, "[27]": {"assay": "Protein binding in mouse plasma at 10 uM by equilibrium dialysis", "type": "ADME, cell-free", "details": "read-out: PPB (converted)"}, "[28]": {"assay": "Protein binding in dog plasma at 10 uM by equilibrium dialysis", "type": "ADME, cell-free, Canis lupus familiaris", "details": "read-out: PPB (converted)"}, "[29]": {"assay": "Protein binding in cynomolgus monkey plasma at 10 uM by equilibrium dialysis", "type": "ADME, cell-free, Macaca fascicularis", "details": "read-out: PPB (converted)"}},
  "data": [
    {"smiles": "Cc1c(NC(=O)OC[C@@H]2COCCN2)cn2ncnc(Nc3ccc4c(cnn4Cc4cccc(F)c4)c3)c12", "note": "[AC-480]", "values": [
      {"measurement": "IC50", "setting": "BT-474", "value": 310, "unit": "nM"},
      {"measurement": "Cmax", "setting": "[1]", "value": 4.1, "unit": "µM"},
      {"measurement": "Stability", "setting": "[2]", "value": 0.02, "unit": "nmol/min"},
      {"measurement": "Papp", "setting": "[3]", "value": 21.4, "unit": "×10⁻⁶ cm/s"},
      {"measurement": "Cmax", "setting": "[4]", "value": 18, "unit": "µM"},
      {"measurement": "Tmax", "setting": "[5]", "value": 1, "unit": "h"},
      {"measurement": "AUC(0-t) at 24 h", "setting": "[6]", "value": 147, "unit": "µM·h"},
      {"measurement": "half-life", "setting": "[7]", "value": 2.7, "unit": "h"},
      {"measurement": "clearance", "setting": "[8]", "value": 21.3, "unit": "mL/min/kg"},
      {"measurement": "Vd", "setting": "[9]", "value": 4.7, "unit": "L/kg"},
      {"measurement": "bioavailability", "setting": "[10]", "value": 83, "unit": "%"},
      {"measurement": "Tmax", "setting": "[11]", "value": 0.7, "unit": "h"},
      {"measurement": "AUC(0-t) at 24 h", "setting": "[12]", "value": 2.9, "unit": "µM·h"},
      {"measurement": "clearance", "setting": "[13]", "value": 41.6, "unit": "mL/min/kg"},
      {"measurement": "Vd", "setting": "[14]", "value": 5.7, "unit": "L/kg"},
      {"measurement": "AUC(0-t) at 24 h", "setting": "[15]", "value": 14, "unit": "µM·h"},
      {"measurement": "half-life", "setting": "[16]", "value": 7.2, "unit": "h"},
      {"measurement": "clearance", "setting": "[17]", "value": 24.8, "unit": "mL/min/kg"},
      {"measurement": "Vd", "setting": "[18]", "value": 10.1, "unit": "L/kg"},
      {"measurement": "bioavailability", "setting": "[19]", "value": 49, "unit": "%"},
      {"measurement": "Tmax", "setting": "[20]", "value": 1.5, "unit": "h"},
      {"measurement": "MRT", "setting": "[21]", "value": 6.4, "unit": "h"},
      {"measurement": "Vd", "setting": "[22]", "value": 4, "unit": "L/kg"},
      {"measurement": "inhibition in vivo at 60 mg/kg", "setting": "L2987", "value": 58, "unit": "%"},
      {"measurement": "inhibition in vivo at 120 mg/kg", "setting": "[23]", "value": 95, "unit": "%"},
      {"measurement": "inhibition in vivo at 180 mg/kg", "setting": "[24]", "value": 88, "unit": "%"},
      {"measurement": "inhibition in vivo at 60 mg/kg", "setting": "[25]", "value": 61, "unit": "%"},
      {"measurement": "inhibition in vivo at 180 mg/kg", "setting": "[26]", "value": 129, "unit": "%"},
      {"measurement": "inhibition in vivo at 60 mg/kg", "setting": "NCI-N87", "value": 39, "unit": "%"},
      {"measurement": "IC50", "setting": "Cytochrome P450 2D6", "value": "> 40000", "unit": "nM"},
      {"measurement": "fraction unbound at 10 µM", "setting": "[27]", "value": 0.017},
      {"measurement": "fraction unbound at 10 µM", "setting": "[28]", "value": 0.029},
      {"measurement": "fraction unbound at 10 µM", "setting": "[29]", "value": 0.031}
    ]}
  ]
}
